The values that follow come from paper PMC2275130 (Nucleic Acids Research, 2008).

What all share (type): biochemical
For test [1], the target named is T1, HCV NS5BCΔ21 (Hepatitis C virus genotype 1b, UniProt P26663). Kind of test: NS5B RdRp assay. The settings on record: NS5B inhibition (IC50 μM), poly rA/U12, 25 μM UTP, 0.5 mM MnCl2, 10% DMSO, 1 h at 30°C. An outline of the steps:
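NS5BCΔ21 (300–500 ng) and poly rA/U12 (0.5 μM) sat 5 min on ice before NTPs were added. Reactions ran 1 h at 30°C, then TCA quench and GF-B counting. IC50s were read from curves relative to DMSO control, from at least two independent runs.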

The target in another test is HIV-1 RT (Human immunodeficiency virus type 1 group M subtype B, UniProt P04585). Kind of test: HIV-1 RT counter screen. In a few lines:
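His-tagged p66/p51 heterodimeric wild-type RT, Ni-NTA purified, used at 10 nM. Reactions ran 37°C for 20 min, were stopped with ice-cold 5% TCA/0.5 mM pyrophosphate, filtered on GF-B and scintillation counted.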
(In general: Counterscreens check selectivity or assay interference.)

Test [2] concerns the target Klenow fragment of E. coli DNA polymerase I (Escherichia coli, UniProt P00582). The experiment in a line: Klenow polymerase counter screen. The settings on record: read-out: IC50 Klenow polymerase counter screen; poly rA/dT18, 10% DMSO. An outline of the steps: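 Exonuclease-deficient Klenow fragment from E. coli BL-21(DE3), purified by ammonium sulfate fractionation and Biorex-70, used at 10 nM. Ran 37°C for 20 min, TCA/pyrophosphate quench, GF-B filtration, scintillation counting.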

In test [3] the target is T1, HCV NS5BCΔ21. The experiment in a line: Determination of Ki and mode of inhibition. The settings on record: towards template/primer (poly rA/U12 varied), UTP fixed 25 μM. In a few lines:
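Aliquots were taken at defined times, quenched in 5% TCA/0.5 mM pyrophosphate, and counted by GF-B filter binding. Ki and mode came from Dixon and Cornish-Bowden plots. Each run was done at least twice; values average at least triplicates.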

Test [4] deals with T1, HCV NS5BCΔ21. Kind of test: Gel-based incorporation assay. The settings on record: highest concentration of wedelolactone (lane 5, 100 μM), poly rA/U12, 20 min. An outline of the steps: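 Stopped with 25 mM EDTA/0.5% SDS, then phenol-chloroform extracted and ethanol precipitated. Products were heated 90°C for 5 min, run on denaturing 6% polyacrylamide/7 M urea gel and imaged by phosphorimager.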

What is called IC50 is the concentration that inhibits the measured activity by half. As usually defined, the Ki is the equilibrium dissociation constant of an inhibitor or competing ligand from its target. With `COc1cc(O)c2c(c1)oc(=O)c1c3cc(O)c(O)cc3oc21` [Wedelolactone, 7-methoxy-5,11,12-trihydroxy-coumestan], the IC50 against HCV NS5BCΔ21 [1] is 36.1 µM; against HIV-1 RT it was greater than 250 µM; in test [2], greater than 700 µM. Moreover, the Ki on HCV NS5BCΔ21 [3] (Ki competitive) stood at 11.2 µM. The Ki uncompetitive on HCV NS5BCΔ21 [3] was determined as 43 µM. The “extension product formation (gel)” value at HCV NS5BCΔ21 [4] is “no detectable extension product”.
